The text below walks through data of ChEMBL document CHEMBL4152212, “Design and synthesis of BPR1K653 derivatives targeting the back pocket of Aurora kinases for selective isoform inhibition” (Eur J Med Chem, 2018).

In one assay the test system is HCT-116. Kind of assay: Cytotoxicity against human HCT116 cells. It is filed as functional, cell-based.
The target of assay [1] is T1, Aurora kinase A (Homo sapiens, UniProt O14965).
T1 sequence (O14965 whole entry): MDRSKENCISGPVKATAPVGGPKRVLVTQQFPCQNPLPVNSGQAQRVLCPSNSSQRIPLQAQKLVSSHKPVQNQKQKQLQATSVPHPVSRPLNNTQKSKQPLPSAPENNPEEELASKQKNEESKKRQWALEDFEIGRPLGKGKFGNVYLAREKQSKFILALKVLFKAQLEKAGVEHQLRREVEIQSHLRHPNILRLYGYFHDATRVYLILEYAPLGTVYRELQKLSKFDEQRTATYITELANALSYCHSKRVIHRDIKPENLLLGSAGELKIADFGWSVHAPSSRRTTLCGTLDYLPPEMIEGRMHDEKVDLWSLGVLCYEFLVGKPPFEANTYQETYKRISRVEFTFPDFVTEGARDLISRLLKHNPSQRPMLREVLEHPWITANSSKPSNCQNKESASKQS
Kind of assay: Inhibition of Aurora-A autophosphorylation at Thr288 in human HCT116 cells after 1 hr by Western blot analysis. It is filed as cell-based. The gist of the method:
(§1)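 HCT116 cells arrested in mitosis with 200 nM nocodazole for 24 h, then exposed to compound for 1 h over 9 concentrations. Lysed in Laemmli buffer, SDS-PAGE, PVDF immunoblot for phospho-Aurora-A Thr288 / Aurora-B Thr232 with HRP secondary and chemiluminescence. IC50 derived from blot profiles.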
Background: In western blotting, separated proteins are transferred to a membrane and probed.

Assay [2] has as its target T2, Aurora kinase B (Homo sapiens, UniProt Q96GD4). Kind of assay: Inhibition of human recombinant full length Aurora-B (1 to 344 residues) expressed in Sf9 cells after 90 mins by kinase-glo luminescence assay.
The target of assay [3] is T2, Aurora kinase B. Kind of assay: Inhibition of Aurora-B autophosphorylation at Thr232 in human HCT116 cells after 1 hr by Western blot analysis. It counts as cell-based. The gist of the method: as §1
In assay [4] the target is T1, Aurora kinase A. The experiment in a line: Inhibition of GST-tagged human recombinant Aurora A kinase domain (123 to 401 residues) expressed in Sf9 cells after 120 mins by kinase-glo luminescence assay.
For the next assay, the system named is Detroit 551. The experiment in a line: Cytotoxicity against human Detroit 551 cells. It counts as cell-based.
The subject of assay [5] is HeLa. The experiment in a line: Increase in mitotic index in human HeLa cells after 10 to 12 hrs post thymidine block by pHH3Ser10/Hoechst33342 staining-based immunofluorescence analysis. It is filed as functional, cell-based. A digest of the protocol:
(§2)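 HeLa cells synchronized by thymidine block, released and treated with compound, fixed at set times (4% paraformaldehyde, 30 min), permeabilized with 0.1% Triton X-100, blocked in 1% BSA. Stained with anti-pHH3Ser10 (1:500, 1.5 h, RT) and Alexa-594 secondary, Hoechst 33342 counterstain. Mitotic index is the percentage of pHH3Ser10-positive cells among about 2000-3000 cells per condition.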

The test system of assay [6] is HeLa. Kind of assay: Decrease in mitotic index in human HeLa cells after 10 to 12 hrs post thymidine block by pHH3Ser10/Hoechst33342 staining-based immunofluorescence analysis. It counts as functional, cell-based. The gist of the method:
as §2

The source made the active and inactive calls. No cut-off for these calls is given here.

T2 sequence (Q96GD4 whole entry, the tested form may be a part): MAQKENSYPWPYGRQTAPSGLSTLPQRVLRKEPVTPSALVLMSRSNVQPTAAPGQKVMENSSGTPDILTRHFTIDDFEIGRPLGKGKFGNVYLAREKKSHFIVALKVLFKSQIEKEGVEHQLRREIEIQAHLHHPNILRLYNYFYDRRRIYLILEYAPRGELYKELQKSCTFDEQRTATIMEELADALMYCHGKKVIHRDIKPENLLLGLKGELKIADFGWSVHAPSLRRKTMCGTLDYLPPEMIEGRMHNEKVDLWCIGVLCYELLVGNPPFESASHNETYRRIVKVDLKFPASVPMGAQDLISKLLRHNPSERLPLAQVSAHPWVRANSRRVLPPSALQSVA

As a reminder, the IC50 is the point on the concentration scale where inhibition reaches its midpoint. Take `CCN(C)Cc1cccc(NC(=O)Nc2ccc(CCNc3ncnc4oc(-c5ccccc5)c(Cl)c34)cc2)c1`: the IC50 in the assay on HCT-116 is 342 nM; at Aurora kinase A [1], 132 nM; on Aurora kinase B [2], 140 nM; on Aurora kinase B [3] it was more than 10000 nM; on Aurora kinase A [4], 9 nM; in the assay with Detroit 551, 9700 nM.
On to `CCN(CC)Cc1ccccc1NC(=O)Nc1ccc(CCNc2ncnc3oc(-c4ccccc4)c(Cl)c23)cc1`, for which the values for the half-inhibitory concentration (IC50) at Aurora kinase B [2] and on Aurora kinase A [4] were 526 nM and 462 nM, respectively.
As for `CN(C)Cc1cccc(NC(=O)Nc2ccc(CCNc3ncnc4oc(-c5ccccc5)c(Cl)c34)cc2)c1`, the result in the assay with HeLa [5] was Active. Besides, the 50% inhibitory concentration (IC50) in the assay with HCT-116 was 578 nM; against Aurora kinase A [1] it was 59.9 nM; on Aurora kinase B [2] it was 199 nM; at Aurora kinase B [3], more than 10000 nM; on Aurora kinase A [4] it was 20 nM; in the assay on Detroit 551, 5000 nM.
For `Cc1ccc(NC(=O)Nc2ccc(CCNc3ncnc4oc(-c5ccccc5)c(Cl)c34)cc2)cc1`, the IC50 at Aurora kinase B [2] turned out to be 73.3 nM; at Aurora kinase A [4], 55.5 nM.
Take `O=C(Nc1ccc(CCNc2ncnc3oc(-c4ccccc4)c(Cl)c23)cc1)Nc1cccc(CN2CCC(O)CC2)c1`: the IC50 amounted to 83.6 nM on Aurora kinase B [2] and 67.8 nM at Aurora kinase A [4].
As to `CCc1ccccc1NC(=O)Nc1ccc(CCNc2ncnc3oc(-c4ccccc4)c(Cl)c23)cc1`, the IC50 was 66.2 nM at Aurora kinase B [2] and 178 nM on Aurora kinase A [4].
On to `CN(C)Cc1ccc(NC(=O)Nc2ccc(CCNc3ncnc4oc(-c5ccccc5)c(Cl)c34)cc2)cc1`, for which the IC50 on Aurora kinase B [2] is 455 nM; at Aurora kinase A [4], 98.3 nM.
Regarding `O=C(Nc1ccc(CCNc2ncnc3oc(-c4ccccc4)c(Cl)c23)cc1)Nc1ccc(CN2CCCCC2)cc1`, the results for the IC50 at Aurora kinase B [2] and on Aurora kinase A [4] were 976 nM and 451 nM, respectively.
`O=C(Nc1ccccc1)Nc1ccc(CCNc2ncnc3oc(-c4ccccc4)c(Cl)c23)cc1`: the outcome with HeLa [5] was Active. Further, the IC50 in the assay on HCT-116 came to 153 nM; against Aurora kinase A [1], 390 nM; at Aurora kinase B [2], 66.3 nM; against Aurora kinase B [3], 191 nM; at Aurora kinase A [4], 52 nM; with Detroit 551, 7300 nM.
Take `CC(C)c1ccc(NC(=O)Nc2ccc(CCNc3ncnc4oc(-c5ccccc5)c(Cl)c34)cc2)cc1`: the IC50 at Aurora kinase B [2] and at Aurora kinase A [4] was more than 1000 nM throughout.
Consider `CCN(CC)Cc1ccc(NC(=O)Nc2ccc(CCNc3ncnc4oc(-c5ccccc5)c(Cl)c34)cc2)cc1`, for which the IC50 on Aurora kinase B [2] turned out to be 835 nM; on Aurora kinase A [4], 232 nM.
For `O=C(Nc1ccc(CCNc2ncnc3oc(-c4ccccc4)c(Cl)c23)cc1)Nc1cccc(CN2CCCCC2)c1`, the IC50 came to 102 nM at Aurora kinase B [2] and 90.2 nM on Aurora kinase A [4].
Consider `Cc1ccccc1NC(=O)Nc1ccc(CCNc2ncnc3oc(-c4ccccc4)c(Cl)c23)cc1`, for which the 50% inhibitory concentration (IC50) is 60.2 nM on Aurora kinase B [2] and 83.2 nM on Aurora kinase A [4].
For `CCc1cccc(NC(=O)Nc2ccc(CCNc3ncnc4oc(-c5ccccc5)c(Cl)c34)cc2)c1`, the IC50 was determined as 86.1 nM on Aurora kinase B [2] and 66.3 nM on Aurora kinase A [4].
Consider `O=C(Nc1ccc(CCNc2ncnc3oc(-c4ccccc4)c(Cl)c23)cc1)Nc1ccccc1CN1CCCCC1`, for which the values for the IC50 at Aurora kinase B [2] and at Aurora kinase A [4] were 122 nM and 198 nM, respectively.
On to `CC(C)c1ccccc1NC(=O)Nc1ccc(CCNc2ncnc3oc(-c4ccccc4)c(Cl)c23)cc1`, for which the IC50 is 336 nM on Aurora kinase B [2] and 525 nM on Aurora kinase A [4].
Regarding `O=C(Nc1ccc(CCNc2ncnc3oc(-c4ccccc4)c(Cl)c23)cc1)Nc1ccccc1CN1CCC(O)CC1`, the IC50 with HCT-116 stood at 310 nM; against Aurora kinase A [1], 1510 nM; on Aurora kinase B [2], 78.9 nM; against Aurora kinase B [3], 133 nM; at Aurora kinase A [4], 228 nM; with Detroit 551 it was 3500 nM. Also, the outcome in the assay on HeLa [6] was Active.
On to `CC(C)c1cccc(NC(=O)Nc2ccc(CCNc3ncnc4oc(-c5ccccc5)c(Cl)c34)cc2)c1`, for which the figures for the half-inhibitory concentration (IC50) on Aurora kinase B [2] and on Aurora kinase A [4] were 657 nM and 233 nM, respectively.
Consider `CN(C)Cc1ccccc1NC(=O)Nc1ccc(CCNc2ncnc3oc(-c4ccccc4)c(Cl)c23)cc1`, for which the IC50 is 70 nM in the assay with HCT-116, 73.4 nM on Aurora kinase A [1], 23.7 nM on Aurora kinase B [3] and 3100 nM in the assay on Detroit 551. Further, the outcome with HeLa [6] was Active.
`CCN(CC)Cc1cccc(NC(=O)Nc2ccc(CCNc3ncnc4oc(-c5ccccc5)c(Cl)c34)cc2)c1`: the IC50 on Aurora kinase B [2] amounted to 121 nM; on Aurora kinase A [4] it was 21.5 nM.
Turning to `CC(C)Cc1cccc(NC(=O)Nc2ccc(CCNc3ncnc4oc(-c5ccccc5)c(Cl)c34)cc2)c1`, the IC50 on Aurora kinase B [2] was more than 1000 nM; at Aurora kinase A [4], 247 nM.
On the same counts, the results for `Cc1cccc(NC(=O)Nc2ccc(CCNc3ncnc4oc(-c5ccccc5)c(Cl)c34)cc2)c1` are 74.9 nM and 52.6 nM.
Regarding `CC(C)Cc1ccccc1NC(=O)Nc1ccc(CCNc2ncnc3oc(-c4ccccc4)c(Cl)c23)cc1`, the values for the IC50 at Aurora kinase B [2] and at Aurora kinase A [4] were 700 nM and more than 1000 nM, respectively.
On to `O=C(Nc1ccc(CCNc2ncnc3oc(-c4ccccc4)c(Cl)c23)cc1)Nc1ccc(CN2CCC(O)CC2)cc1`, for which the half-maximal inhibitory concentration (IC50) stood at 353 nM on Aurora kinase B [2] and 150 nM on Aurora kinase A [4].
For the compound `CC(C)Cc1ccc(NC(=O)Nc2ccc(CCNc3ncnc4oc(-c5ccccc5)c(Cl)c34)cc2)cc1`, the IC50 on Aurora kinase B [2] and on Aurora kinase A [4] was more than 1000 nM each time.
As to `CCc1ccc(NC(=O)Nc2ccc(CCNc3ncnc4oc(-c5ccccc5)c(Cl)c34)cc2)cc1`, the figures for the IC50 at Aurora kinase B [2] and on Aurora kinase A [4] were 443 nM and 139 nM, respectively.
